The source of these data is ChEMBL document CHEMBL1128743, “Synthesis of tight binding inhibitors and their action on the proprotein-processing enzyme furin” (J Med Chem, 1995).

For one experiment, the target named is Furin (Homo sapiens, UniProt P09958). Description: Inhibitory activity against furin.
The next experiment has as its target Serine protease 1 (Homo sapiens, UniProt P07477). In words: Inhibitory activity against trypsin. A digest of the protocol: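 Trypsin was tested in the furin buffer: 100 mM HEPES pH 7.5, 0.5% Triton X-100, 1 mM CaCl2, 1 mM 2-mercaptoethanol.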
Experiment [1] has as its target Subtilisin Carlsberg (Bacillus licheniformis) (UniProt P00780). In words: Inhibitory activity against subtilism Carlsberg; No inhibition.

The term Ki denotes the dissociation constant of the complex between target and ligand, obtained from inhibition or displacement. Low readings indicate a stronger hold on the target, high ones a looser hold on the target.

Sequence of Furin (P09958 whole entry): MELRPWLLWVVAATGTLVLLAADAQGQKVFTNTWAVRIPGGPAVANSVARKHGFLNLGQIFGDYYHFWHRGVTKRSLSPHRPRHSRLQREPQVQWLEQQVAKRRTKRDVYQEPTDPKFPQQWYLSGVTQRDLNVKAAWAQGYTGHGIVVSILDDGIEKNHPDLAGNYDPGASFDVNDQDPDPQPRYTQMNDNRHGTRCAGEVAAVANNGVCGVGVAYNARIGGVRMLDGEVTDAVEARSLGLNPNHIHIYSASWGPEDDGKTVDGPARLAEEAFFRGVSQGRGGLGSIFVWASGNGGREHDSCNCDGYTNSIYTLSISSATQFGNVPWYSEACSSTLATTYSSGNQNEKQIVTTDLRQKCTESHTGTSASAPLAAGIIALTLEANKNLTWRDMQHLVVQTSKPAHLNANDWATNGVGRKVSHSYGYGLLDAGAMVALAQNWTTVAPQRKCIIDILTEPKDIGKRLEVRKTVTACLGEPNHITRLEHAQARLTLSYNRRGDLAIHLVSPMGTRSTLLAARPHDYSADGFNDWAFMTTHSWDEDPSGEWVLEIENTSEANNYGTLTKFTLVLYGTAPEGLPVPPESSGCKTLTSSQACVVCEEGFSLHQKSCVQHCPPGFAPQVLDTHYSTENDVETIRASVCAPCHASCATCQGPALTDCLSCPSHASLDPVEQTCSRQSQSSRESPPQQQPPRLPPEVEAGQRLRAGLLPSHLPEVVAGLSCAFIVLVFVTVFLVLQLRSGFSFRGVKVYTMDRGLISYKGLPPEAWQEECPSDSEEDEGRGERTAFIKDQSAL
Sequence of Serine protease 1 (P07477 whole entry): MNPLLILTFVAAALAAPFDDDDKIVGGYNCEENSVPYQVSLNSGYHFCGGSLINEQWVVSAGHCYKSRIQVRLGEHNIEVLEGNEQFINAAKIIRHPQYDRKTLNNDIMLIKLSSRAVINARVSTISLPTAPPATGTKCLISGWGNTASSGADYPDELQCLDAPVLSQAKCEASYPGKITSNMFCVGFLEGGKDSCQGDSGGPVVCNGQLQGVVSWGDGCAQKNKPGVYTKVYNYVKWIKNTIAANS
Sequence of Subtilisin Carlsberg (Bacillus licheniformis) (P00780 whole entry, looked up): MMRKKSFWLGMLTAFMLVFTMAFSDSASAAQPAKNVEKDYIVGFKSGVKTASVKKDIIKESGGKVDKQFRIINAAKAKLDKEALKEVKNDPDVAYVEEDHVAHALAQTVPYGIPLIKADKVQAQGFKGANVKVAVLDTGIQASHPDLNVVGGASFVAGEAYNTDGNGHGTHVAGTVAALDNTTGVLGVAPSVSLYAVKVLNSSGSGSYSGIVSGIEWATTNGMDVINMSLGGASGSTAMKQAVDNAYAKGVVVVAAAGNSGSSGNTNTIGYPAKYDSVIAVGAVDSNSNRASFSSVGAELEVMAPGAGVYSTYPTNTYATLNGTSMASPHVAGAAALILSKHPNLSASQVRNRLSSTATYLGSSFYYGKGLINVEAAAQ

`CCCCCCCCCCN[C@@H](CCCN=C(N)N)C(=O)N[C@H](C(=O)N[C@@H](CCCCN)C(=O)N[C@@H](CCCN=C(N)N)C(=O)CCC(=O)OC)C(C)C`: the affinity at Furin, expressed as Ki, was 240 nM.

`CCCCCCCCCCN[C@@H](CCCN=C(N)N)C(=O)N[C@H](C(=O)N[C@@H](CCCCN)C(=O)N[C@@H](CCCN=C(N)N)C(=O)CN[C@@H](C)C(=O)N[C@H](C(=O)NCC(N)=O)C(C)C)C(C)C` yielded a Ki at Furin of 3.4 nM.

`COC(=O)[C@@H](CC(C)C)NC(=O)CNC(=O)[C@H](NC(=O)CCC(=O)[C@H](CCCN=C(N)N)NC(=O)[C@H](CCCCN)NC(=O)[C@@H](NC(=O)[C@H](CCCN=C(N)N)NC(C)=O)C(C)C)C(C)C` registered a Ki on Furin of 350 nM.

Turning to `CCCCCCCCCCN[C@@H](CCCNC(=N)N)C(=O)N[C@H](C(=O)N[C@@H](CCCCN)C(=O)N[C@@H](CCCNC(=N)N)C(=O)CN[C@@H](C)C(=O)N[C@H](C(=O)NCC(=O)OC)C(C)C)C(C)C`, the Ki on Serine protease 1 worked out at 1900 nM.

`CCCCCCCCCCN[C@@H](CCCN=C(N)N)C(=O)N[C@H](C(=O)N[C@@H](CCCCN)C(=O)N[C@H](CCCN=C(N)N)C(=O)CN[C@@H](C)C(=O)N[C@H](C(=O)NCC(N)=O)C(C)C)C(C)C` had a Ki on Furin of 26 nM.

In the case of `CCCCCCCCCCN[C@@H](CCCN=C(N)N)C(=O)N[C@H](C(=O)N[C@@H](CCCCN)C(=O)N[C@@H](CCCN=C(N)N)C(=O)CCC(=O)N[C@@H](C(=O)NCC(=O)N[C@H](CC(C)C)C(=O)OC)C(C)C)C(C)C`, the Ki at Serine protease 1 was 20900 nM; in experiment [1] it was “Not Active”; at Furin, 330 nM.
